Results published in ChEMBL document CHEMBL1127799, “Derivatives of a novel cyclopeptolide. 1. Synthesis, antifungal activity, and structure-activity relationships” (1994).
Values after ≈ are worked out from the molar mass of the structure shown.

Key:
Assay type in all cases: functional
Candida albicans [1] = test: Tested for minimum inhibitory concentration against Candida albicans 124 (Candida albicans) at pH 6.5.
Procedure, shortened: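 Broth microdilution in malt extract broth, initial pH 6.5, 1×10^3 CFU per 0.2 mL well, from liquid-nitrogen-stored Sabouraud cultures. Compound from 0.08% stock in 5% DMSO/0.2% Tween 80, final 0.05–100 μg/mL. Visual reading after 48 h at 30 °C. MIC = lowest concentration with no detectable growth. Vehicle-only negative controls.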

Candida albicans [2] = test: Tested for minimum inhibitory concentration against Candida albicans 4 (Candida albicans) at pH 4.5.
Procedure, shortened: (§1)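 Broth microdilution in malt extract broth, initial pH 4.5 or 6.5, with 1×10^3 CFU per 0.2 mL well of thawed stored cultures. Compound stocks were made in 5% DMSO/0.2% Tween 80 and diluted to final 0.05–100 μg/mL. Plates were incubated 48 h at 30 °C and read macroscopically. MIC was the lowest concentration with no detectable growth. Vehicle-only wells served as controls.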

Pichia kudriavzevii [3] = test: Tested for minimum inhibitory concentration against Candida krusei 132 (C.k) at pH 4.5.; procedure, shortened: as §1
Pichia kudriavzevii [4] = test: Tested for minimum inhibitory concentration against Candida krusei 132 (C.k) at pH of 4.5.; procedure, shortened: as §1
Mus musculus = test: Tested for efficacy of compound in experimental vaginal candidosis (mouse) after intraperitoneal treatment at dosage of 4 x100 mg kg e-1
Procedure, shortened: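 Female NMRI mice (18–20 g; 10 per group) were hormonally conditioned and infected intravaginally with 3.5×10^4 CFU C. albicans no. 124 in 50 μL Sabouraud's glucose broth. Four doses were given by gavage or ip, at 2 h before and 2, 18 and 24 h after infection. One day after the last dose, vaginal swabs were plated on Sabouraud agar with streptomycin (0.1 mg/mL) for 48 h at 37 °C. Failed reisolation counted as cure.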

CC[C@@H](C)[C@H]1C(=O)NCC(=O)N(C)[C@@H](C(C)C)C(=O)N[C@@H](Cc2ccc(OC)cc2)C(=O)O[C@H](C)C(=O)N2CCCC[C@H]2C(=O)N(C)[C@@H](C(C)C)C(=O)N[C@@H](C(C)C)C(=O)N(C)[C@@H](CC(=O)O)C(=O)N(C)[C@@H]([C@@H](C)CC)C(=O)N1C
MIC (Candida albicans [1]): 50 µg/mL (≈ 44.4 µM)
MIC (Candida albicans [2]): 6.25 µg/mL (≈ 5.55 µM)
MIC (Pichia kudriavzevii [3]): > 100 µg/mL
MIC (Pichia kudriavzevii [4]): > 100 µg/mL
Efficacy (Mus musculus): 14%
